Blank lines part the entries; values can stand above or below the molecule they belong to.
Columns and labels:
[1] = Dissociation constant, pKa of the compound; assay type: physicochemical
[2] = AUC in nude mouse xenografted with human HCT116 cells at 20 mg/kg, po; assay type: ADME, organism-based, HCT-116; parameters: dose 20 mg/kg, route oral; conditions: in vivo
How it was run: (§1)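 Pharmacokinetics in naive Sprague-Dawley rats and in HCT116 tumor-bearing nude mice after single iv or oral dosing. Parameters reported as means: AUC, clearance, Vss, half-life, Cmax and oral bioavailability (F%).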

[3] = AUC in nude mouse xenografted with human HCT116 cells at 5 mg/kg, iv; assay type: ADME, organism-based, HCT-116; parameters: dose 5 mg/kg, route intravenous; conditions: in vivo; how it was run: as §1
[4] = Oral bioavailability in nude mouse xenografted with human HCT116 cells at 20 mg/kg; assay type: ADME, organism-based, HCT-116; conditions: in vivo; how it was run: as §1
[5] = Clearance in nude mouse xenografted with human HCT116 cells at 5 mg/kg, iv; assay type: ADME, organism-based, HCT-116; parameters: dose 5 mg/kg, route intravenous; conditions: in vivo; how it was run: as §1
[6] = Volume of distribution at steady state in nude mouse xenografted with human HCT116 cells at 5 mg/kg, iv; assay type: ADME, organism-based, HCT-116; parameters: dose 5 mg/kg, route intravenous; conditions: in vivo, read-out: Vdss; how it was run: as §1
[7] = Half life in nude mouse xenografted with human HCT116 cells at 5 mg/kg, iv; assay type: ADME, organism-based, HCT-116; parameters: dose 5 mg/kg, route intravenous; conditions: in vivo; how it was run: as §1
[8] = Cmax in nude mouse xenografted with human HCT116 cells at 20 mg/kg, po; assay type: ADME, organism-based, HCT-116; parameters: dose 20 mg/kg, route oral; conditions: in vivo; how it was run: as §1
Rattus norvegicus [9] = assay: AUC in Sprague-Dawley rat at 5 mg/kg, iv; assay type: ADME, organism-based, Plasma; parameters: dose 5 mg/kg, route intravenous; conditions: in vivo; how it was run: as §1
[10] = Clearance in Sprague-Dawley rat at 5 mg/kg, iv; assay type: ADME, organism-based; parameters: dose 5 mg/kg, route intravenous; conditions: in vivo; how it was run: as §1
Rattus norvegicus [11] = assay: Oral bioavailability in Sprague-Dawley rat at 10 mg/kg; assay type: ADME, organism-based; conditions: in vivo; how it was run: as §1
Rattus norvegicus [12] = assay: AUC in Sprague-Dawley rat at 10 mg/kg, po; assay type: ADME, organism-based, Plasma; parameters: dose 10 mg/kg, route oral; conditions: in vivo; how it was run: as §1
[13] = Cmax in Sprague-Dawley rat at 10 mg/kg, po; assay type: ADME, organism-based; parameters: dose 10 mg/kg, route oral; conditions: in vivo; how it was run: as §1
[14] = Metabolic stability in plasma of nude mouse xenografted with human HCT116 cells assessed as compound remaining after 3 hrs; assay type: ADME, cell-free, HCT-116; conditions: read-out: Stability
How it was run: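 Compound incubated in mouse plasma for three hours; percentage of compound remaining measured.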

[15] = Volume of distribution at steady state in Sprague-Dawley rat at 5 mg/kg, iv; assay type: ADME, organism-based; parameters: dose 5 mg/kg, route intravenous; conditions: in vivo, read-out: Vdss; how it was run: as §1
[16] = Half life in Sprague-Dawley rat at 5 mg/kg, iv; assay type: ADME, organism-based; parameters: dose 5 mg/kg, route intravenous; conditions: in vivo; how it was run: as §1
Homo sapiens = assay: Plasma concentration in human at 800 mg, po administered as single dose; conditions: in vivo
Canis familiaris = assay: Plasma concentration in dog at 150 mg/kg, po administered as single dose; assay type: ADME, organism-based, Canis lupus familiaris; parameters: dose 150 mg/kg, route oral; conditions: in vivo
[17] = AUC in Sprague-Dawley rat at 2 mg/kg, iv; assay type: ADME, organism-based; parameters: dose 2 mg/kg, route intravenous; conditions: plasma; how it was run: as §1
[18] = Volume of distribution at steady state in Sprague-Dawley rat at 2 mg/kg, iv; assay type: ADME, organism-based; parameters: dose 2 mg/kg, route intravenous; conditions: in vivo, read-out: Vdss; how it was run: as §1
[19] = Solubility of compound at pH 6.8; assay type: physicochemical; conditions: buffer
[20] = Half life in Sprague-Dawley rat at 2 mg/kg, iv; assay type: ADME, organism-based; parameters: dose 2 mg/kg, route intravenous; conditions: in vivo; how it was run: as §1
[21] = Clearance in Sprague-Dawley rat at 2 mg/kg, iv; assay type: ADME, organism-based; parameters: dose 2 mg/kg, route intravenous; conditions: in vivo; how it was run: as §1

SMILES: O=C(/C=C/c1ccc(CN(CCc2c[nH]c3ccccc23)CCC(F)(F)F)cc1)NO
pKa [1]: 4.75

SMILES: O=C(/C=C/c1ccc(CN(CCc2c[nH]c3ccccc23)CC(F)(F)F)cc1)NO
pKa [1]: 3.2

SMILES: CC(C)(C)c1[nH]c2ncccc2c1CCNCc1ccc(/C=C/C(=O)NO)cc1
AUC [2]: 0.474 µM·h
AUC [3]: 2.44 µM·h
bioavailability [4]: 4%
clearance [5]: 95 mL/min/kg
Vd [6]: 4.5 L/kg
half-life [7]: 3.3 h
Cmax [8]: 849 nM

SMILES: O=C(/C=C/c1ccc(CN(CCO)CCc2c[nH]c3ccccc23)cc1)NO [DACINOSTAT]
pKa [1]: 7.5

SMILES: O=C(CCCCCCC(=O)Nc1ccccc1)NO [VORINOSTAT]
concentration (Homo sapiens): 1580 nM
concentration (Canis familiaris): 960 nM

SMILES: Cc1nn2ccccc2c1CCNCc1ccc(/C=C/C(=O)NO)cc1
AUC [2]: 0.362 µM·h
AUC [3]: 5.1 µM·h
bioavailability [4]: 2%
clearance [5]: 46.4 mL/min/kg
Vd [6]: 1.46 L/kg
half-life [7]: 1.44 h
AUC [17]: 2.56 µM·h
Vd [18]: 1.99 L/kg
Cmax [13]: 61 nM
solubility [19]: > 1000 µg/mL
half-life [20]: 0.915 h
clearance [21]: 36.5 mL/min/kg
Cmax [8]: 202 nM

SMILES: O=C(/C=C/c1ccc(CNCCc2c[nH]c3ccccc23)cc1)NO
pKa [1]: 7.65

Now from value to molecule:

pKa [1]: 5.8
SMILES: Cc1[nH]c2ccccc2c1CCN(CCC(F)F)Cc1ccc(/C=C/C(=O)NO)cc1

AUC (Rattus norvegicus [9]): 1.307 µM·h
clearance [10]: 66 mL/min/kg
AUC [2]: 0.0653 µM·h
F (Rattus norvegicus [11]): 5%
AUC [3]: 0.463 µM·h
AUC (Rattus norvegicus [12]): 0.336 µM·h
bioavailability [4]: 4%
clearance [5]: 176 mL/min/kg
Vd [6]: 5.9 L/kg
half-life [7]: 1 h
Cmax [13]: 204 nM
remaining at 3 h [14]: 54%
Vd [15]: 7 L/kg
half-life [16]: 1.3 h
Cmax [8]: 56 nM
SMILES: CC(C)N(CCc1c(C(C)(C)O)[nH]c2ccccc12)Cc1ccc(/C=C/C(=O)NO)cc1

pKa [1]: 4.65
SMILES: Cc1[nH]c2ccccc2c1CCN(Cc1ccc(/C=C/C(=O)NO)cc1)CC(F)F

pKa [1]: 7.9
SMILES: CCCN(CCc1c[nH]c2ccccc12)Cc1ccc(/C=C/C(=O)NO)cc1

From ChEMBL document CHEMBL1817582, “Optimization of the in vitro cardiac safety of hydroxamate-based histone deacetylase inhibitors” (J Med Chem, 2011)
